# Shown are actives, neighbours in structure and some others; about 1.2% of the full set was active somewhere.
# RanGTP-Imp inh = inhibitors of RanGTP-importin-beta interaction, primary screen, biochemical, FRET, CFP-Ran, YFP-importin-beta, homogeneous; cell-free CFP-Ran/YFP-importin-beta FRET ratio; inhibition, % (no concentration beside the values); 300,000 compounds, 1.1% hits; AID 2216;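 active = more than half of the replicate wells show a fall in the fluorescence ratio signal beyond about 16%, limit read from the data, passing the limit was not always enough; inconclusive = exactly half of the replicate wells pass the set limit; inactive = fewer than half of replicates pass the limit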;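 also: 0% = DMSO wells and 100% = Ran loaded with GDP instead of GTP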
# CaV13 FRET inh = Disruptors of the CACNA1D IQ motif to Ca2+-dependent inactivation inhibitor domain association, primary screening, Förster resonance energy transfer in intact living …. HEK cells, CFP/YFP FRET ICDI-IQ, plate reader, 10 min; percent FRET-ratio fall versus neutral wells. inhibition, % at 12.3 µM. 340,000 compounds, 0.098% hits;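 active = mean replicate inhibition of at least 30% and at least 1% of replicates passing that level; inconclusive = only one of the two criteria is met; inactive = neither criterion is met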;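 also: 0% = median of the neutral control wells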
# Runt-CBFb FRET = blocks binding of human RUNX1 Runt domain to CBFb; Q01196+Q13951; Cerulean-Runt/Venus-CBFb FRET ratio 530/480, 1 h; inhibition, % at 20 µM; 220,000 compounds, 0.46% hits; AID 1496;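 active = inhibition over about 50% at 20 µM in the single-dose screen, limit read from the data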;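 also: 0% = DMSO wells and 100% = excess unlabeled CBFb competitor control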
# Target sequence (Q01196 whole entry, looked up, the tested form may be a part): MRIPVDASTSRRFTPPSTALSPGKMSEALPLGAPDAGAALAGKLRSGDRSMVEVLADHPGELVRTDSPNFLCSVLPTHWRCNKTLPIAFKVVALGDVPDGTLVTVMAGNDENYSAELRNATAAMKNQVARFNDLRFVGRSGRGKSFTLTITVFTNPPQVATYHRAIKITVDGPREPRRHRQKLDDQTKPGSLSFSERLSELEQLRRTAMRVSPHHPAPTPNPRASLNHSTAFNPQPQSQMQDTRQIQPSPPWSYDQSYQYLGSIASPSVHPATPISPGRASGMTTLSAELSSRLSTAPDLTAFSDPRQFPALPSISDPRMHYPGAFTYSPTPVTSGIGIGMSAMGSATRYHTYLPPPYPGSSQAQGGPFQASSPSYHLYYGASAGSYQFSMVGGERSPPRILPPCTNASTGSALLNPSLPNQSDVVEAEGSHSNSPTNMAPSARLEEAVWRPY
# Target sequence (Q13951 whole entry, looked up, the tested form may be a part): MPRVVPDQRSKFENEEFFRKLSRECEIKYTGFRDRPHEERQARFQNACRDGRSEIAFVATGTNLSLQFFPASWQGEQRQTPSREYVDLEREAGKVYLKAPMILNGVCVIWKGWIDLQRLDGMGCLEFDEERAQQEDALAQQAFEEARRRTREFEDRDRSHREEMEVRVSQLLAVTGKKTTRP
#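 System: Cerulean-labeled Runt domain protein | Quantity: 100 nM of each labeled protein | Schedule: 1 h compound exposure, room temperature | Detection: Fluorescence energy transfer, 422 nm excitation, 530/480 nm emission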
# Runt-SMMHC FRET = blocks binding of human RUNX1 Runt domain to CBFb-SMMHC. Cerulean-Runt/Venus-CBFb-SMMHC FRET ratio 530/480, 1 h. inhibition, % at 20 µM. 220,000 compounds, 0.74% hits. Q01196+Q13951. AID 1434;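 active = mean inhibition across duplicate retests at 20 µM reaching about 50%, limit read from the data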;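 also: 0% = DMSO wells and 100% = wells with excess untagged CBFb-SMMHC; inhibitors lower the FRET ratio by blocking Runt binding to CBFb-SMMHC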
# YIC FRET counter = counter-screen: alters YIC FRET probe signal; shares compounds with RanGTP-Imp inh; Purified YIC probe, intramolecular FRET ratio YFP/CFP; IC50, µM; 1,000 compounds, 40% hits;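 active = fitted half-maximal inhibitory concentration no more than tenfold above the top dose tested; inconclusive = flat fit with 30 to 70% activity, or poor fit; inactive = half-maximal concentration beyond tenfold above the top dose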
# An asterisk follows results filed as active; ? = inconclusive; . = not tested or not shown; + = active, no number.
SMILES,RanGTP-Imp inh,CaV13 FRET inh,Runt-CBFb FRET,Runt-SMMHC FRET,YIC FRET counter
COc1cc(C2C3CN(C)CC=C3C(C#N)=C(N)C2(C#N)C#N)ccc1OC(C)C (centres undefined),39*,-6,88*,39,3.3*
CC1C(=O)N(c2ccc(S(=O)(=O)N(C)C)cc2)C1(/C=C/c1ccccc1)C(=O)NC1CCCC1 (centres undefined),0,-3,-1,-5,.
CSc1ccccc1C(=O)Nc1cc([N+](=O)[O-])ccc1C,?,-2,1,0,.
COc1ccc2cc(C#N)c(N3CCN(C(=O)c4ccccc4C)CC3)nc2c1,31*,5,12,6,>50
COC(=O)[C@]1(C)N[C@H](CN(C)C(=O)C2CCCCC2)[C@@H]2C(=O)N(Cc3ccccc3)C(=O)[C@@H]21,.,-5,.,.,.
Cc1cc(/C=C2\SC(=O)N(C)C2=O)c(C)n1-c1ccc(O)cc1,-2,-20,.,.,.
N=c1c(S(=O)(=O)c2ccc(Br)cc2)cc2c(=O)n3ccccc3nc2n1CCN1CCOCC1,.,-3,.,.,.
CN1CCCN(C(=O)Cc2c(Cl)cccc2Cl)c2nc3ccccc3nc21,22*,-4,48,54*,28*
NS(=O)(=O)c1ccc(N=Nc2ccc(O)c3ncccc23)cc1,-5,-4,.,.,.
Cc1cc(C)c2c3c(sc2n1)C(=O)N(c1ccccc1)CC(=O)N3,0,-20,-1,-13,.
CCN1CCc2c(sc(N)c2C#N)C1,34*,.,43,110*,18*
COC(=O)c1cc(=O)c2c(C)nc(C(Cl)(Cl)Cl)nc2[nH]1,-7,-4,-4,-20,.
COCC(=O)Nc1nnc(COc2ccc(Cl)cc2)s1,26*,-5,0,-4,>50
CC1CN(Cc2cc(=O)oc3cc(O)ccc23)CC(C)O1 (centres undefined),19*,-4,.,.,16*
Cc1cc(C)n(CCC(=O)N/N=C/c2ccc(O)cc2)n1,-2,-7,0,-6,.
O=C(O)c1ccc2oc(=O)c(S(=O)(=O)c3ccc(F)cc3)cc2c1,1,-5,.,.,.
Cc1ccc(Cn2ccc(NC(=O)c3noc4c3CCc3ccccc3-4)n2)cc1,33*,.,2,-6,>50
CN(C)Cc1nc2c(c(=O)[nH]1)C1(CCCCC1)Cc1ccccc1-2,?,-10,-1,-1,.
O=C(c1cc2c(=O)n3ccccc3nc2s1)N1CCN(c2cccc(Cl)c2)CC1,29*,-4,.,.,>50
Cc1ccc(C(=O)NNc2cc(N3CCCC3)nc(N3CCCC3)n2)cc1,?,.,-1,10,.
Cc1ccccc1-n1c(=O)cc(N2CC(C)OC(C)C2)[nH]c1=O (centres undefined),63*,-6,-5,-1,>50
CCn1c(SCC(=O)NCCc2ccccc2)nc2sc3c(c2c1=O)CCN(C)C3,6,-2,6,10,.
O=c1cc(C(F)(F)F)[nH]c2ccc(C(F)(F)F)cc12,6,-13,0,-1,.
CC1(C)CCC[C@]2(C)[C@H]3CC(=O)O[C@]3(C)CC[C@@H]12,21*,-18,.,.,>50
Nc1sc(-c2ccccc2)cc1C(=O)NCCc1c[nH]c2ccccc12,.,-17,.,.,.
SMILES,RanGTP-Imp inh,CaV13 FRET inh,Runt-CBFb FRET,Runt-SMMHC FRET,YIC FRET counter
CCN(C(=O)c1cc2c(=O)n3ccccc3nc2n1C)C1CCCCC1,?,-4,.,.,.
Cc1c(C(=O)NC2=NCCS2)oc2ccccc12,0,-7,-1,-2,.
Cc1ccc(S(=O)(=O)N2CCCN(c3nc4cc(C)ccc4cc3C#N)CC2)cc1,32*,-14,8,48,28*
Clc1ccc(/C=C\c2nccc3c2[nH]c2ccccc23)cc1,28*,-8,22,60,8.6*
COC(=O)C1=CN(c2ccc(F)cc2)C=C(C(=O)OC)C1c1ccc([N+](=O)[O-])cc1,0,-5,.,.,.
CC(=O)N1c2ccc(S(=O)(=O)N3CCC(C(=O)Nc4cccc(Cl)c4)CC3)cc2CC1C (centres undefined),25*,-7,.,.,>50
Cc1ccc(S(=O)(=O)N2CCN(Cc3cc(C(C)(C)C)ccc3O)CC2)cc1,?,-16,.,.,.
Cc1cccc(-n2c(C)cc(/C=C3\C(=N)N4N=C(CC(C)C)SC4=NC3=O)c2C)c1,26*,-3,-22,9,>50
COc1ccc(CCn2c(=N)c(C(=O)NCC3CCCO3)cc3c(=O)n4cccc(C)c4nc32)cc1 (centres undefined),29*,-9,.,.,14*
Cc1ccc(C)c(NC(=S)N(C)CCc2ccccn2)c1,25*,-5,-2,-8,>50
O=c1cc(CN2CCCCC2)c2ccccc2o1,.,-11,.,.,.
CCCCn1c(N)c(N(CCOC)C(=O)CN2c3ccccc3CC2C)c(=O)[nH]c1=O (centres undefined),38*,-18,33,31,>50
OCCNc1c2ccccc2nc2ccccc12,40*,51*,109*,116*,4.9*
CC1=NN(C(=O)Cn2nc([N+](=O)[O-])cc2C)C(O)(C(F)(F)F)C1 (centres undefined),18*,-5,0,-1,>50
CCOC(=O)CNc1ncc([N+](=O)[O-])cc1C#N,20*,-8,2,-1,>50
O=C(NNc1c2ccccc2nc2ccccc12)c1ccc(O)cc1O,38*,-5,13,48,>50
CC1CN(C(=O)c2cc3c(=O)n4ccccc4nc3n2C)CC(C)O1 (centres undefined),6,-4,.,.,.
Cc1ccc(NC(=O)Cn2nc(C(F)(F)F)c3c2CCC3)cc1,22*,-8,0,3,>50
Cc1cc(N2C(=O)C(O)=C(C(=O)c3cc4ccccc4o3)C2c2cccc(Cl)c2)no1 (centres undefined),25*,-2,.,.,7.4*
O=C(NCC(=O)N1CCN(C(=O)c2ccco2)CC1)c1ccc(Br)cc1,2,.,.,.,.
CC1(C)OC(C)(C)/C(=C/Nc2ccccc2)C1=O,6,-9,0,4,.
COc1cccc(-c2cc(C(F)(F)F)n3ncc(S(=O)(=O)c4ccccc4)c3n2)c1,35*,-8,29,38,43*
Nc1ncnc2c1C(c1ccccc1)c1c(ccc3ccccc13)O2 (centres undefined),.,-4,.,.,.
COc1cc(NC(=O)c2cc(-c3cccs3)on2)cc(OC)c1OC,28*,-4,-2,-3,>50
CCN(CC)CCN(C(=O)c1ccc2c(c1)CCCC2)c1nc2cc(OC)c(OC)cc2s1,2,.,.,.,.
Cc1cccc(NC(=O)c2ccc(-n3cncn3)c([N+](=O)[O-])c2)c1,2,-1,.,.,.
COC(=O)c1ccc([C@H]2CC(=O)O2)cc1,1,0,.,.,.
CCOC(=O)N1CCN(c2cc(=O)n(-c3ccccc3C)c(=O)[nH]2)CC1,36*,-7,0,2,>50
CCOC(=O)C1(C)CCN1C(=O)c1ccc(N(C)C)cc1 (centres undefined),.,-5,.,.,.

# Screens: PubChem, several laboratories
